90 compounds from PubChem BioAssay AID624467 (The Scripps Research Institute Molecular Screening Center, 2012) can be followed below.

The whole screen tested about 360,000 compounds, of which about 3,600 (1%) were called active. The sample as a whole holds a higher share of actives than the screen did. Unmarked numbers belong to inactive results.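 The calls were made as follows: active = activation above the mean activation of all test compounds in the run plus 3 SD (cut at about 38% in these data); inactive = the rest.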

For this test, the target named is Trace amine-associated receptor 1 (Homo sapiens) (UniProt Q96RJ0). Kind of test: activators of TAAR1 calcium mobilization – Fluo-8 calcium fluorescence, CHO RD-HGA16 cells, primary screen (AID 624467). The note with it: CHO RD-HGA16 TAAR1, Fluo-8 calcium fluorescence; at 3 µM; stronger effect = higher value; vehicle wells 0%, saturating PEA agonist 100%. The method, boiled down: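 Assay system: CHO-derived RD-HGA16 cells with stable Gα16 and human TAAR1; timing: 17-24 h seeding, 75 min 37 °C dye, 30 min RT; read-out: % activation from peak over basal fluorescence ratio, DMSO-to-PEA scaled; measured by: kinetic Fluo-8 calcium fluorescence; benchmarks: low control DMSO, high control PEA (EC100); doses: 3 µM single concentration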
Trace amine-associated receptor 1 (Homo sapiens), sequence (Q96RJ0 whole entry, looked up): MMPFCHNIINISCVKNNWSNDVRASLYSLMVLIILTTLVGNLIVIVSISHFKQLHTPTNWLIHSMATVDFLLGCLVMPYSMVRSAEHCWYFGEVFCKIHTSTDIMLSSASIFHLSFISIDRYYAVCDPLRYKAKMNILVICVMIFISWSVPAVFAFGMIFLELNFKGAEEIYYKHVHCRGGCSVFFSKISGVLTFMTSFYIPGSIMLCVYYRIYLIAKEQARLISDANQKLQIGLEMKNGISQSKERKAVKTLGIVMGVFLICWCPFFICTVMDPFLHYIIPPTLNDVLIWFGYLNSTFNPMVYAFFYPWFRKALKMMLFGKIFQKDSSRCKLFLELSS
In general terms: Calcium flux is commonly read through the fluorescence of an indicator in the cells.
Take `O=S(=O)(Nc1cc(S(=O)(=O)N2CCOCC2)ccc1N1CCCC1)c1cccs1`: the activation is -2.22%.
To `Nc1[nH]c(C(=O)c2ccccc2)c(-c2ccc(Cl)cc2Cl)c1C(=O)c1ccccc1` belongs 1.29%; to `c1ccc(Nc2nc(N3CCOCC3)c3ccccc3n2)cc1`, 98.4% (active).
Under `C[C@H](O)[C@@H]1C(=O)N2CCc3c([nH]c4ccccc34)[C@@H]2C[C@@H]1N(C)C(=O)Nc1ccc(F)cc1` stands 9.88%; under `N#CCSc1ccccc1NC(=O)CN1C(=O)NC(CCc2ccccc2)C1=O` (stereo not given), 4.54%.
Under `CC(C)(C)C(c1nc2ccccc2[nH]1)n1c(Cc2csc3ccccc23)nc2ccccc21` (stereo not given) stands 0.77%.
As to `Cc1ccc(C(=O)CCC(=O)N(C)CC(=O)Nc2c(Cl)cccc2Cl)cc1`, the activation is -0.39%.
`O=S1(=O)c2c(cccc2N2CCCC2)O[C@H](COCc2ccccc2)CN1C1CC1`: the activation was 0.87%.
Under `C[C@H](NC(=O)c1ccccc1)C(=O)OCC(=O)c1c[nH]c2ccccc12` stands 70% (active).
Under `C[N+](C)(C)CCNC(=O)c1c[nH]c2ccccc12` stands 3.46%.
Regarding `CN1CCCc2nc(-c3ccccc3)ccc21`, the activation was 1.31%.
Under `Cc1ccc2nc(CN(C)C(=O)[C@@H](Cc3ccccc3)NC(=O)[C@H]3O[C@@H](n4ccc(=O)[nH]c4=O)[C@H](O)[C@@H]3O)[nH]c2c1` stands 1.15%; under `Cc1cccc(C)c1NC(=O)N1CC(C)OC(C)C1` (stereo not given), 41.9% (active).
Under `CCOC(=O)C1CCCN(C(=O)C2CCN(c3nnc(-n4cccc4)s3)CC2)C1` (stereo not given) stands -0.39%.
To `C=CCOC(=O)C1=C[C@H](c2ccc(Br)cc2)C[C@H](OCCCCO)O1` belongs 8.86%; to `O=C(CC(O)(C(F)(F)F)C(F)(F)F)Nc1ccc(Cl)c(Cl)c1`, 12.3%; to `COC(=O)[C@]12C[C@H](CC(=O)NCCC(C)C)C(=O)N(CCc3ccc(OC)c(OC)c3)C1=C[C@H](C(C)(C)C)O[C@@H]2C`, -1.91%.
As to `CCC(C)C(CO)NC(=O)/C=C/[C@H]1O[C@@H](n2cnc3c(NC(=O)c4ccccc4)ncnc32)[C@H](O)[C@@H]1O` (stereo not given in full), the activation is 2.69%.
To `COc1ccc(NS(=O)(=O)c2cc3c(cc2C)N(C(C)=O)CCO3)cc1` belongs 1.33%; to `O=C(NCCCN1CCCCC1)c1ccc2c(c1)NC(=O)C(N1CCOCC1)S2` (stereo not given), 3.95%; to `O=C(CCCN=C1NS(=O)(=O)c2ccccc21)OCC(=O)c1ccc(F)c(F)c1`, 86.8% (active).
Regarding `Cc1cc2nc3c(=O)n(Cc4ccccc4)c(=O)[nH]c3nc2cc1N`, the activation is 53.8% (active).
Consider `CN1CCCCC(NC(=O)C(C)(C)C)C1=O` (stereo not given), for which the activation was 3.02%.
Consider `CCOC(=O)C1=C(O)/C(=C/c2cc(C)n(-c3ccccc3)c2C)N=C1C`, for which the activation is 8.89%.
As to `Nc1nc2c(ncn2[C@@H]2O[C@H](C(=O)N[C@H](Cc3ccccc3)C(=O)NCC3CCCCC3)[C@@H](O)[C@H]2O)c(=O)[nH]1`, the activation is 2.45%.
In the case of `CCOC(=O)c1c(N)c(C#N)nn1-c1ccccc1C(=O)OC`, the activation was 1.23%.
To `Nc1c(NCCc2ccccc2)c2ccccc2oc1=O` belongs 88.1% (active); to `COCCn1nnnc1C(c1cc2ccc(OC)cc2[nH]c1=O)N1CCc2ccccc2C1` (stereo not given), 5.6%.
Under `CSc1ccc(Oc2cccc3c2S(=O)(=O)N([C@H](C)c2ccccc2)C[C@@H](COCc2ccccc2)O3)cc1C` stands -0.58%; under `Cc1cccc(NC(=O)C(C)N2C(=O)C3C4CC(C(Br)C4Br)C3C2=O)c1` (stereo not given), 49.9% (active).
Under `Nc1nc2c(ncn2[C@@H]2O[C@H](C(=O)N[C@@H](Cc3ccccc3)C(=O)NCc3ccccc3)[C@@H](O)[C@H]2O)c(=O)[nH]1` stands 5.02%; under `O=[N+]([O-])c1cc(S(=O)(=O)NCCc2ccccn2)ccc1Cl`, 68.6% (active); under `Cc1ccc(N)cc1CN1CCN(c2ncc(Cc3ccccc3)cn2)CC1`, -0.94%.
Take `COc1ccc(Cl)cc1C(=O)NNC(=S)NC(=O)/C=C/c1ccco1`: the activation was 55.3% (active).
Under `CC(C)OC(=O)c1cc(NC(=O)C2C3CCC(O3)C2C(=O)O)cc(C(=O)OC(C)C)c1` (stereo not given) stands -0.82%; under `CN1CCCN(C(=O)C2CCCCC2)CC1`, 1.26%.
To `Cc1nc2ccccc2c(C)c1C(=O)c1ccc(F)cc1` belongs 12.1%; to `N=C1C(c2nc3ccccc3[nH]2)=C(O)CN1NC(=O)c1c[nH]c2ccccc12`, 41.7% (active); to `NC(Cc1ccccc1)c1csc(Nc2cc(Oc3ccccc3)ncn2)n1` (stereo not given), 69.5% (active).
In the case of `CC(=O)c1ccc(S(=O)(=O)NCC2CCN(C(=O)C(=O)c3cccs3)CC2)cc1`, the activation was 6.58%.
To `Nc1[nH]c(C(=O)c2ccc(Br)cc2)c(-c2ccc3c(c2)OCO3)c1C(=O)NCCc1c[nH]c2ccccc12` belongs 6.41%.
To `S=C(NCCc1ccccc1)N1CCn2cccc2C1c1ccncc1` (stereo not given) belongs 96.1% (active).
Under `Cc1ccc(NC(=O)CN(C)C(=O)c2ccc(Cl)c(S(=O)(=O)NCc3ccco3)c2)cc1` stands 1.71%.
With `CCCCCCCCN1C(=O)[C@@H](CC(=O)NCc2ccccc2)C[C@@]2(C(=O)OC)C1=C[C@H](C(C)(C)C)O[C@@H]2C`, the activation was -0.96%.
Regarding `CC(C)(C)CC(=O)Nc1nnc(SCC(=O)NCc2cccs2)s1`, the activation is 1.84%.
Regarding `CCc1nc2ccc(C(=O)N3CCN(c4cccc(Cl)c4)CC3)cc2nc1CC`, the activation was 1.12%.
On to `CCc1ccc(C2=CC(=O)CC(C)(C)C2=O)cc1`, for which the activation was -1.42%.
Under `O=C(OCCN=C1NS(=O)(=O)c2ccccc21)c1cccc([N+](=O)[O-])c1` stands 0.99%; under `COc1cccc(CN(C)C(=O)CC[C@H]2O[C@@H](n3cnc4c(NC(=O)c5ccccc5)ncnc43)[C@H](O)[C@@H]2O)c1`, 0.18%.
Under `CCCCCc1c(-c2ccc(OC)c(OC)c2)ncn1CCc1ccccc1OC` stands 60.6% (active); under `COc1cccc(CNC(=O)[C@H]2CCCN2C(=O)[C@H]2CCCN2C(=O)c2cc(F)cc(F)c2)c1`, 2.08%; under `COc1ccc(C(CC(=O)N2CCN(c3ccccc3)CC2)c2c(O)cc(OC)cc2OC)cc1` (stereo not given), 2.38%.
Under `CCC(C)NC(=O)c1ccc(NC(=O)CC2SC(N3CCCCC3)=NC2=O)cc1` (stereo not given) stands 1.77%; under `COc1ccc(OCC(O)CNC(=O)Nc2ccc(Cl)cc2)cc1` (stereo not given), 9.53%.
Turning to `CCC(c1nnnn1Cc1ccco1)N(Cc1cc2cc(OC)ccc2[nH]c1=O)C1CCCCC1` (stereo not given), the activation was 1.97%.
`O=C(COC(=O)c1ccc(F)cc1)NCC1COc2ccccc2O1` (stereo not given): the activation was 0.46%.
As to `O=[N+]([O-])c1ccccc1N/N=C1\CCc2ccccc21`, the activation was -0.37%.
Turning to `COC(=O)c1cc2c(c3c4ccccc4n(S(=O)(=O)c4cccc(C)c4)c13)C(=O)N(Cc1ccccc1)C2`, the activation is 3.11%.
In the case of `O=C(NCCc1ccccc1)C(=O)NCC1OCCN1S(=O)(=O)c1cccs1` (stereo not given), the activation was 56.5% (active).
As to `O=S(=O)(NCCc1ccccn1)c1cc(Cl)cc(Cl)c1O`, the activation was 3.97%.
For `CCC1CCCCN1C(=S)NC(=O)c1ccco1` (stereo not given), the activation was 4.61%.
Under `COc1ccc(CCNC(=O)COC(=O)Cc2ccccc2F)cc1` stands 2.06%; under `O=C(NCCc1ccc(Cl)cc1)C1CCCN1C(=O)NCc1ccccc1` (stereo not given), -0.77%.
Under `COc1ccc2c(c1)CCc1c(C(=O)N3CCc4ccccc4C3)noc1-2` stands 13.8%; under `COc1ccc(CNS(=O)(=O)c2cc(Br)ccc2Br)cc1`, 3.49%; under `O=C(N/N=C/c1cc(Cl)cc([N+](=O)[O-])c1O)C(O)(c1ccccc1)c1ccccc1`, 42.4% (active).
In the case of `Fc1ccc(-n2c(Cc3ccccc3)nnc2SCc2nc(-c3ccc(Cl)cc3)no2)cc1`, the activation was 2.7%.
To `COc1ccc(NC(=O)C2(C)Cc3c(-c4ccc(C(N)=O)cc4)ccnc3O2)cc1` (stereo not given) belongs 1.37%.
To `COc1ccc(OC)c(C(c2nnnn2C(C)(C)C)N2CCc3ccccc3C2)c1` (stereo not given) belongs 64.7% (active).
Under `O=C(NC1CCCC1)c1cc(-c2ccccc2)on1` stands 2.47%; under `O=Cc1c(NCCCN2CCCC2=O)c2ccccc2[nH]c1=O`, 1.42%.
Take `CC(C)Nc1nnc(SCC(=O)c2c[nH]c3ccccc23)s1`: the activation is 1.89%.
Under `NCCCNC(=S)NCCCN(Cc1ccc(Cl)cc1)c1ccc(Br)cn1` stands 24.3%; under `CCCCCC(=O)NC(=S)NNC(=O)c1ccc([N+](=O)[O-])cc1`, 71.7% (active); under `CCOC(=O)c1cc(-c2ccc(Cl)s2)nc2c1c(C)nn2C`, 12.8%.
With `COC(=O)[C@]12C[C@H](CC(=O)N3CCN(C(=O)C4CC4)CC3)C(=O)N(Cc3ccc4c(c3)OCO4)C1=C[C@H](C(C)(C)C)O[C@@H]2C`, the activation was 1.35%.
To `CCOc1ccc(Br)cc1S(=O)(=O)Nc1ccc(S(=O)(=O)Nc2cc(C)on2)cc1` belongs -0.13%; to `COc1ccc(CNC(=O)COC(=O)C2=Cc3ccccc3OC2)cc1`, 43.4% (active).
Under `COc1ccc(-c2cn[nH]c2-c2ccc(OC)cc2)cc1` stands 5.38%; under `CCc1cc(=O)oc2c(C)c(OCC(=O)NCCN3CCOCC3)ccc12`, 2.36%; under `CCOC(=O)/C=C/c1ccccc1O`, 0.06%.
Under `Cc1ccc(NC(=O)CCN2CCc3ccccc3C2)cc1` stands 88.5% (active).
Take `CCN(CC)CCN(C(=O)c1ccc(N2C(=O)CCC2=O)cc1)c1nc2cc3c(cc2s1)OCO3`: the activation was 2.36%.
As for `COc1ccc2c(c1)C(=O)CC(c1ccccc1)O2` (stereo not given), the activation is 5.95%.
For `COc1cccc(-c2cnc(OC(C)(C)C)nc2OC(C)(C)C)c1`, the activation was 47.4% (active).
On to `Cc1nc2c(OCc3ccc(Cl)cc3)cccn2c1N(C)Cc1cccs1`, for which the activation is 0.87%.
In the case of `Cc1ccc2nc(C)c3c(c2c1)N(c1ccccc1)CC3`, the activation is 1.22%.
`OC(CCl)CCl`: the activation is 4.28%.
Take `CN(C(=O)CN1C(=O)NC(C)(CCc2ccccc2)C1=O)c1ccccc1` (stereo not given): the activation was 1.03%.
To `O=S(=O)(Cc1cc(Sc2ccccc2)nc(-c2ccccc2)n1)c1ccccc1` belongs 11.3%.
